This is a sample that favours compounds with a hit; in the whole collection about 2.5% have one here.
PG9 Ab binder – PG9 antibody binding by small molecule; TR-FRET gp120-PG9 antibody binding; 360,000 tested, 0.43% active; AID 624416; inhibition, % at 6.7 µM; in the data active = inhibition above about 8.5%
NTR1 agonist – NTR1 (human) agonism. P30989. NTR1-U2OS beta-arrestin-GFP spot imaging, agonist mode. activation, % at 20 µM. 330,000 tested, 0.17% active. AID 493036;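 active = activation at or above 40% of the spot to cytoplasm intensity ratio, with at least 20 cells analyzed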;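 also: 0% = DMSO without peptide and 100% = 100 nM NTR1 peptide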
Target sequence (P30989 whole entry, looked up): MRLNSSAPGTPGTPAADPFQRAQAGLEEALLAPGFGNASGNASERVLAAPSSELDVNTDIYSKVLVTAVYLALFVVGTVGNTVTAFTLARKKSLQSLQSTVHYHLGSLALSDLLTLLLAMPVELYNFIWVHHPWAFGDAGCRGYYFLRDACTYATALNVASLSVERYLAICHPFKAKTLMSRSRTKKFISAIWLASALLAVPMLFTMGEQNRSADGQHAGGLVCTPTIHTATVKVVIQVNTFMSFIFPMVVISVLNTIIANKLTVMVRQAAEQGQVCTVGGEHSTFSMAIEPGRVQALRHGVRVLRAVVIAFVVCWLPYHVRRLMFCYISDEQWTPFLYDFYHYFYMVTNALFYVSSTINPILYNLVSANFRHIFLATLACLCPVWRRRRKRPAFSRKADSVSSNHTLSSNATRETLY
MC4R barr agon – agonists of human melanocortin 4 receptor (MC4R) beta-arrestin. 360,000 tested, 0.98% active. activation, % at 8.9 µM. U2OS MC4R beta-arrestin complementation, luminescence; percent of melanotan II response, DMSO zero. AID 540308;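 active = activation above a per-plate cutoff, the mean activation of sample wells on that plate plus 3 SD, cut at about 8% in these data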
MC4R antag cAMP – human MC4R antagonism in cAMP assay. MC4R-expressing cells, MTII-stimulated cAMP, LANCE TR-FRET. inhibition, % at 6.5 µM. P32245. 360,000 tested, 0.48% active. AID 540295;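 active = inhibition above its plate's cutoff, the mean of tested wells on that plate plus 3 SD, cut at about 29% in these data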;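 also: 0% = Melanotan II alone and 100% = Melanotan II plus saturating MCL0020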
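System: U2OS-MC4R stable cell line; Technique: Eu-cAMP/anti-cAMP TR-FRET, emission 671 nm; Repeats: single well per compound; Also added: Melanotan II; Dosing: one concentration, 6.5 µM nominal; Schedule: 30-min compound, 1-h challenge, 1-h detection, room temperature.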
Rev-erbA mod – modulates human Rev-erb alpha binding to DNA; P20393; Rev-erbα–FITC-DNA binding, fluorescence polarization, 90 min; activity, % at 10 µM; 370,000 tested, 0.79% active; AID 1259318;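 active = activity above about 14%, limit read from the data; passing the limit was not always enough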;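 also: 0% = DMSO wells with 35 nM protein and 100% = DMSO wells with 750 nM protein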
cAMP nonselect – nonselective cAMP signaling inhibitor, MC4R antagonist counter-screen; shares compounds with MC4R antag cAMP; parental U2OS, forskolin cAMP, LANCE TR-FRET; inhibition, % at 6.5 µM; 1,600 tested, 26% active; AID 602193;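 active = mean inhibition over triplicates above the low-control well mean plus 3 SD, set per campaign, cut at about 13% in these data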;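 also: signal is single emission at 671 nm which falls as cellular cAMP rises; 0% = forskolin-stimulated wells and 100% = buffer without forskolin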
MC4R antag conf – human MC4R cAMP antagonism confirmation. shares compounds with MC4R antag cAMP. MC4R-expressing cells, MTII-stimulated cAMP, TR-FRET. inhibition, % at 6.5 µM. 1,600 tested, 27% active; in the data active = inhibition above about 29%;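 also: 0% = agonist stimulated wells alone and 100% = agonist stimulated wells plus saturating reference antagonist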
* marks the source's active call; other numbers are inactive results; . = no result given.

SMILES | PG9 Ab binder | NTR1 agonist | MC4R barr agon | MC4R antag cAMP | Rev-erbA mod | cAMP nonselect | MC4R antag conf
CCCCNC(=O)NS(=O)(=O)c1ccc(NC(=O)CSc2nnc(-c3ccc(Cl)cc3)n2N)cc1 | . | . | . | . | -2 | . | .
O=C(OCCN1CCCCC1)c1ccccc1Br | 1 | 0 | 0 | 30* | 1 | -1 | 0
CCN(CC)S(=O)(=O)c1ccc(NC(=O)COC(=O)c2cc(S(=O)(=O)Nc3ccc(OC)cc3)ccc2O)cc1 | -1 | 0 | 1 | 32* | -1 | 1 | 4
COc1ccc(OC(=O)N2C/C(=C/c3ccccc3)C(=O)/C(=C\c3ccccc3)C2)cc1 | 3 | . | -1 | 33* | 1 | 15* | 10
COc1ccc(Cc2c(-c3ccccc3)nc3c4ccccc4ccn23)c(C)c1 | 0 | . | . | . | 1 | . | .
N#CC(C#N)=C1C=CC=CN1/C(=C\c1ccco1)C(=O)c1ccc(Br)cc1 | -3 | . | -4 | 28 | 1 | . | .
Cc1ccccc1C1CCC2(CC1)CCN(CC[C@@H](O)c1ccccc1)C2=O (stereo partly specified) | . | . | . | . | -4 | . | .
Cc1cc(O)c(C2=Nc3ccccc3SC(c3ccc(Cl)cc3)C2)c(=O)o1 (stereo unspecified) | 0 | 0 | -3 | 31* | -5 | 3 | 4
Cc1ccc2[nH]c(O)c(N=NC(=O)c3ccc(NS(=O)(=O)c4cccs4)cc3)c2c1 | 0 | 7 | 4 | 34* | -30 | -3 | -17
Cc1cc(C=O)c(C)n1-c1cccc(C(=O)O)c1 | 1 | 1 | 0 | 33* | -4 | 1 | 3
O=C(Nc1ccc(N2CCN(Cc3ccccc3F)CC2)cc1)c1ccccc1[N+](=O)[O-] | 0 | 2 | 1 | -10 | -1 | . | .
CCCCNc1c(-c2cccc(SC(C)CC)c2)nc2ccc(Cl)cn12 (stereo unspecified) | -1 | 0 | 6 | 11 | -3 | . | .
CCOC(=O)c1ccc(N/C=C/C(=O)C(C)(C)C)cc1 | 0 | 3 | 2 | 30* | -2 | 0 | 0
O=C(COC(=O)c1ccc(Cl)c([N+](=O)[O-])c1)Nc1ccccc1OC(F)F | 2 | 5 | -2 | 34* | -1 | 21* | 47*
N#Cc1nc(-c2ccc(OCc3ccc(Cl)cc3)cc2)oc1N1CCC(C(N)=O)CC1 | 0 | 3 | 0 | 5 | -8 | . | .
Cc1ccc(-n2nc3c([n+]2[O-])CCc2c-3no[n+]2[O-])cc1 | 2 | 2 | -2 | 24 | 0 | . | .
C[C@H]1[C@@H](c2ccccc2)Oc2c(Cl)cccc2S(=O)(=O)N1C | 0 | . | . | . | 7 | . | .
CC(=O)Nc1nc(C2CC2)cc(-c2ccccc2)c1C#N | 0 | -1 | -1 | 35* | 0 | 1 | 0
O=C(NNc1c2ccccc2nc2ccccc12)c1ccc(Cl)cc1 | -4 | 7 | -1 | 33* | 0 | -2 | -24
COCCNc1nc(Oc2ccc(NC(C)=O)cc2)c2sc(-c3ccccc3)cc2n1 | -1 | . | 6 | 47* | 1 | -2 | 8
Cc1nn(CC(=O)Nc2ccccn2)c(C)c1Br | 0 | 0 | 2 | 32* | 5 | 2 | -1
COc1cc(/C=N/NC(=O)Nc2cccc3nsnc23)cc(OC)c1OC | 0 | . | 1 | -1 | 6 | . | .
Cc1cc(S(=O)(=O)c2ccc(Cl)cc2)nc(S(=O)(=O)c2ccc(Cl)cc2)c1C#N | 3 | . | -4 | 39* | 0 | 29* | 28
CCS(=O)(=O)c1ncc(Cl)c(C(=O)Nc2ccc(S(=O)(=O)N(C)c3ccccc3)cc2)n1 | 2 | 0 | -5 | 52* | 0 | 4 | 36*
Cc1cc(C(=O)COc2cc(F)ccc2[N+](=O)[O-])c(C)n1CC1CCCO1 (stereo unspecified) | 0 | 1 | 3 | 33* | -2 | 12 | 25
SMILES | PG9 Ab binder | NTR1 agonist | MC4R barr agon | MC4R antag cAMP | Rev-erbA mod | cAMP nonselect | MC4R antag conf
CC(C)(C)c1ccc(C(=O)Nc2cc(Cl)ccc2C(=O)O)cc1 | . | . | . | . | -4 | . | .
Nc1c(Cl)c(Cl)nc(C(=O)OCC(=O)N2CCCC2=O)c1Cl | -1 | 0 | -4 | 7 | 4 | . | .
CN(C)CCNc1cnn(-c2ccccc2)c(=O)c1Cl | -1 | 1 | 4 | 29* | -1 | -2 | -17
c1ccc(COc2ccc(-c3cc4nc(NCCN5CCOCC5)ccn4n3)cc2)cc1 | -1 | . | 2 | 33* | -2 | 3 | 20
N#C/C(=C\c1ccc(OC(F)F)cc1)C(=O)N1CCCCC1 | 0 | 2 | 0 | 32* | -3 | -4 | -6
CCCn1cnc2c(sc3nc4c(cc32)CSC(C)(C)C4)c1=O | 0 | -1 | 0 | 11 | -9 | . | .
CCCCN1C[C@@H](COCc2ccccc2)Oc2cc(F)ccc2S1(=O)=O | . | . | . | . | -2 | . | .
O=S(=O)(c1cccs1)N1CCCc2nc(-c3ccc(F)cc3)ccc21 | 1 | . | . | . | 0 | . | .
CCOc1ccc(/C=N/NC(=O)c2nnn(-c3nonc3N)c2-c2ccc(OCC)cc2)cc1 | -1 | 6 | -3 | 2 | -3 | . | .
CC(C)C1C(c2ccccc2)N(C)C(c2ccccc2)CC1(O)c1ccccc1 (stereo unspecified) | -1 | 13 | 2 | 29* | 0 | 3 | 26
COc1ccc([C@H]2OC(=O)C[C@H]2C(=O)N2CCCCC2)cc1OC | . | . | . | . | 5 | . | .
Cc1ccc2nc(-c3ccc(NC(=S)NC(=O)C(C)C)cc3)sc2c1 | 2 | 0 | 2 | 47* | 6 | 5 | 19
O=C(Cn1ncc(Cl)c(Cl)c1=O)N1CCN(S(=O)(=O)c2ccc3ccccc3c2)CC1 | -2 | 12 | -1 | 50* | 2 | 24* | 51*
O=c1c2ccccc2nnn1Cc1ccco1 | -3 | . | . | . | -6 | . | .
C=CCn1c(Sc2ncc([N+](=O)[O-])s2)n[nH]c1=O | -1 | 13 | -2 | 43* | -3 | 30* | 31*
Cc1cccc(C(=O)Nc2nnc(S(=O)(=O)N3CCC(C)CC3)s2)c1 | 4 | 2 | -1 | 50* | 0 | 8 | 16
CC(=NNC(=O)CSc1nnc(-c2ccc(C(C)(C)C)cc2)n1-c1ccccc1)c1cccc2ccccc12 | . | . | . | . | -1 | . | .
CCOC(=O)c1nn(-c2ccc(C)cc2)c(=O)cc1OCC(=O)Nc1cc(C)ccc1OC | -1 | 0 | -3 | 4 | 2 | . | .
CCN(CC)C(=O)CCCc1c[nH]c2ccccc12 | 0 | 0 | 1 | 32* | 9 | 1 | -11
